Data published in ChEMBL document CHEMBL1131122, “Synthesis and biological activity of certain 4'-thio-D-arabinofuranosylpurine nucleosides” (J Med Chem, 1998).
pIC50: −log10 of the molar value.

Key:
Type in all cases: functional, cell-based
Conditions in all cases: Homo sapiens
SNB-7 = assay: Compound was evaluated for cytotoxicity against SNB-7 (CNS) cell line
CAKI-1 = assay: Compound was evaluated for cytotoxicity against CAKI-1(renal) cell line
DLD-1 = assay: Compound was evaluated for cytotoxicity against DLD-1(colon) cell line
NCI-H23 = assay: Compound was evaluated for cytotoxicity against NCI-H23 (lung) cell line
CCRF-CEM = assay: Compound was evaluated for cytotoxicity against CCRF-CEM (leukemia) cell line
Procedure, shortened: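 Human leukemia CEM cells grown in culture and exposed to the nucleosides. In one set of runs the adenosine deaminase inhibitor 2′-deoxycoformycin was also present during the incubation.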

SK-MEL-28 = assay: Compound was evaluated for cytotoxicity against SK-MEL-28 (melanoma) cell line

| SMILES | pIC50 (SNB-7) | pIC50 (CAKI-1) | pIC50 (DLD-1) | pIC50 (NCI-H23) | pIC50 (CCRF-CEM) | pIC50 (SK-MEL-28) |
| --- | --- | --- | --- | --- | --- | --- |
| Nc1nc(N)c2ncn(C3SC(CO)C(O)C3O)c2n1 (centres undefined) | 6.00 | 4.70 | < 4.60 | < 4.60 | 6.47 | 6.47 |
| Nc1nc(F)nc2c1ncn2[C@H]1S[C@H](CO)[C@@H](O)[C@@H]1O | < 4.00 | 4.70 | < 4.00 | < 4.00 | < 3.89 | < 4.00 |
| Nc1nc(F)nc2c1ncn2[C@@H]1S[C@H](CO)[C@@H](O)[C@@H]1O | < 4.05 | 5.00 | < 4.05 | < 4.05 | 4.52 | < 4.05 |
| Nc1nc(O)c2ncn(C3SC(CO)C(O)C3O)c2n1 (centres undefined) | 5.96 | 4.85 | < 4.70 | < 4.70 | 6.24 | 5.96 |
